# Shown are actives, neighbours in structure and some others; about 3.3% of the full set was active somewhere.
# Arrestin-AP2 inh: inhibitors of beta-arrestin/AP2 binding, primary screen, biochemical, GPCR trafficking, flow cytometry | inhibition, % at 10 µM | AID 504490, 2011 | hit rate 0.31% among 340,000 | FITC-arrestin peptide / GST-AP2 beads; AP2 beta2 appendage carries R879A mutation | beta-arrestin 1 C-terminal peptide binding to AP2 beta2-adaptin appendage (human);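 active = inhibition above a set limit, near 3 SD of compounds lacking own fluorescence, cut at about 54% in these data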
#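 Material – AP2 appendage R879A on GSH beads · Buffer or medium – PBS with 0.05% Tween 20 and 0.1% BSA · Probe or stimulus – fluorescein-tagged arrestin peptide at 50 nM final · Incubation – compound with beads 12 min RT, then probe 1 h RT · Detection – high-throughput flow cytometry of beads, ex 488, em 535 nm · Evaluation – percent response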
# CendR NRP1 mod: modulators of CendR peptide binding to NRP-1, primary screen, biochemical, fluorescence polarization, uHTS. AID 602438, 2012. FAM-RPARPAR peptide binding to NRP-1. inhibition, % at 25 µM. Neuropilin-1 (Homo sapiens), O14786. hit rate 0.85% among 360,000;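 active = inhibition or corrected inhibition above about 18%, plus a signal ratio from 0.5 to 1.5, limit read from the data, passing the limit was not always enough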
# PfM18AAP inh: PfM18AAP inhibitors, malaria aminopeptidase, primary screen, biochemical, QFRET, recombinant enzyme | M18 aspartyl aminopeptidase (Plasmodium falciparum 3D7) | H-Glu-NHMec fluorogenic cleavage | inhibition, % at 7.35 µM | hit rate 1.2% among 290,000 | AID 1822, 2009;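 active = inhibition above the campaign mean inhibition over all tested compounds plus 3 SD, cut at about 28% in these data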
# sPLA2-III inh: human group III sPLA2 inhibitors, primary screen, biochemical, QFRET, BODIPY PC-A2 liposome substrate; Group 3 secretory phospholipase A2 (Homo sapiens), Q9NZ20; QFRET BODIPY PC-A2 liposome hydrolysis, fluorescence; inhibition, % at 12.2 µM; hit rate 0.56% among 370,000; AID 743126, 2013;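 active = inhibition above mean plus 3 SD of compounds lying within the high and low control bounds, cut at about 19% in these data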
# Target sequence (Q9NZ20 whole entry, looked up): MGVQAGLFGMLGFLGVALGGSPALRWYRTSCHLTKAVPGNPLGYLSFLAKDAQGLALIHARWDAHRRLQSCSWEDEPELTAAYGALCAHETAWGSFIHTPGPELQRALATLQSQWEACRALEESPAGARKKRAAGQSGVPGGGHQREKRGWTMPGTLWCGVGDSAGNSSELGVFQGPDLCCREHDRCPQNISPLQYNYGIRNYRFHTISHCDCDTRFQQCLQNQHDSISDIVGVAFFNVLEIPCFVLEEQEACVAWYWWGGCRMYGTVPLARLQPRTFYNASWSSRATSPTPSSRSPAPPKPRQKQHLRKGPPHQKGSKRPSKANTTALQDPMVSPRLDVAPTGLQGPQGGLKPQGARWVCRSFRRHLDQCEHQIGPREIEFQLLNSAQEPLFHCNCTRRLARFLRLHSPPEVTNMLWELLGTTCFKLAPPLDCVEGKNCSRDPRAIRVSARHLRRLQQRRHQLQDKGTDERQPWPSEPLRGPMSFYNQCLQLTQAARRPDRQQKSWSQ
# HTR2A ag: mouse Htr2a agonists via beta-arrestin recruitment, primary screen, cell-based, luminescence; 5-hydroxytryptamine receptor 2A (Mus musculus), P35363; CHO-K1 mHTR2A beta-arrestin complementation; percent of 30 µM serotonin response; activation, % at 7.6 µM; hit rate 0.66% among 360,000; AID 624169, 2012;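 active = activation above a run cutoff, the mean activation of all tested compounds plus 3 SD, cut at about 14% in these data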
# Hep lipid drop: inhibitors of hepatocyte lipid droplet formation, primary screen, imaging, high-throughput imaging, BODIPY stain; AML12 mouse hepatocytes, oleate lipid droplets; inhibition, % at 6.5 µM; hit rate 0.4% among 240,000; AID 1656, 2009;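 active = lipid droplet intensity inhibited by at least 50%, with more than 500 cells counted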
#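 Technique: fluorescence imaging, 20x objective, two fields per well / Assay system: AML12 hepatocytes (mouse) / Measure: % inhibition of lipid droplet signal / Doses: 6.5 µM single-point dosing / Incubation: overnight exposure / Reagent: 100 µM oleic acid challenge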
# sPLA2 confirm: human group III sPLA2 inhibitors, confirmation, biochemical, QFRET, triplicate; AID 743280, 2014; recombinant hGIII-sPLA2, BODIPY PC-A2 QFRET fluorescence; inhibition, % at 12.2 µM; hit rate 34% among 2,000; shares compounds with sPLA2-III inh;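 active = mean inhibition across triplicates above the hit cutoff set in the earlier primary screen, cut at about 19% in these data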
# 535nm interf: 535nm fluorescence optical interference, confirmation, artefact control for HGIII-sPLA2 inhibitor project, biochemical, QFRET | AID 743282, 2014 | shares compounds with sPLA2-III inh | hit rate 8.5% among 2,000 | BODIPY FL product fluorescence interference | inhibition, % at 12.2 µM;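 active = average inhibition above the solvent-only control mean plus 3 SD, cut at about 6% in these data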
# 535nm interf DR: 535nm fluorescence optical interference, dose response, artefact control for HGIII-sPLA2 inhibitor project, biochemical, QFRET. IC50, µM. shares compounds with sPLA2-III inh. BODIPY FL product fluorescence interference, cell-free. 240 tested, under 10 active;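 active = IC50 at or below 10 µM; inactive = IC50 above 10 µM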
# A number is an active result; i = inactive; nt = no result shown.
SMILES,Arrestin-AP2 inh,CendR NRP1 mod,PfM18AAP inh,sPLA2-III inh,HTR2A ag,Hep lipid drop,sPLA2 confirm,535nm interf,others
Cc1cccn2c(Nc3ccccc3)c(-c3ccccn3)nc12,i,i,i,i,i,i,nt,nt,
O=C(O)CC1(CC(=O)NCc2cc(F)cc3c2OCOC3)CCCCC1,i,i,i,20,i,i,i,i,
COC(=O)c1c(C)n(-c2ccccc2)c2ccc(O)cc12,i,i,i,i,i,nt,nt,nt,
C[C@@H]1CN(C(=O)OC(C)(C)C)CCN1c1ccc(N2CC[C@H](O)C2)c(C#N)c1,nt,nt,nt,21,nt,nt,i,i,
Oc1ccc(Br)cc1/C=N/NC(=S)NCCc1ccccc1,i,i,i,25.7,i,i,24.1,i,
COc1cccc(-c2csc(NC(=O)Oc3ccccc3)n2)c1,i,i,i,i,i,nt,nt,nt,
CCOC1(C)OCC(=O)[C@]2(CCC3C4CCC5=CC(=O)C=CC5(C)C4C(=O)CC32C)O1 (some centres not stated),i,i,i,19.4,i,i,i,i,
COc1ccc(C(C)NC(=O)c2ccccc2)cc1 (configuration not stated),i,i,i,nt,i,i,nt,nt,
O=C(N/N=C/c1ccc(N2CCOCC2)cc1)c1ccccc1OCCOc1ccccc1,i,i,i,i,i,i,nt,nt,
C=CCc1cc(Cl)ccc1OCCCNC(C)C,i,i,i,22.6,i,i,i,i,
O=C(O)C1CC=CCC1C(=O)N1CCN(c2nc(-c3ccccc3Cl)c3cc(Br)ccc3n2)CC1 (configuration not stated),i,i,nt,24,i,nt,i,i,
Cn1c(=O)c2[nH]c(=S)n(Cc3ccccc3)c2n(C)c1=O,i,i,nt,23,i,nt,i,i,
COc1ccc(/C=C/C(=O)NC(=S)Nc2ccc(C(=O)O)cc2)cc1,i,i,i,20,i,i,i,i,
CC1(C(=O)NCc2ccccc2)CCC(=O)N1CC(F)(F)F (configuration not stated),nt,i,nt,i,i,nt,nt,nt,
OCC[C@@H]1C[C@H](O)[C@@H](O)[C@@]2(OCCc3cc(Cl)ccc32)O1,nt,i,nt,i,i,nt,nt,nt,
O=C(CC(=O)N/N=C/c1ccccc1O)NCc1cccnc1,i,i,i,19.4,i,i,i,i,
CCOC(=O)N[C@H](C(=O)N1CCC[C@H]1C(=O)NCCc1ccccc1Cl)C1CCCCC1,nt,nt,nt,i,nt,nt,nt,nt,
Cc1nccn1-c1ccc(NC(=O)[C@@H](Cc2ccccc2)NC(=O)[C@H]2O[C@@H](n3ccc(=O)[nH]c3=O)[C@H](O)[C@@H]2O)cc1,nt,nt,nt,i,nt,nt,nt,nt,
O=C(NNC(=S)NC(=O)c1ccco1)c1ccc(NC(=O)c2ccccc2)cc1,i,i,i,i,i,i,nt,nt,
O=C(NCC(=O)N1CCCCCCC1)c1ccco1,i,i,nt,i,i,nt,nt,nt,
c1ccc(Nc2ccnc(Nc3ccccc3)n2)cc1,i,i,i,i,i,i,nt,nt,
CCOc1cccc(C=NNC(=O)C(=O)Nc2cccc(C(F)(F)F)c2)c1O,nt,nt,nt,i,nt,nt,nt,nt,
Cc1cc(C(=O)CN2CCC(C)CC2)c(C)n1-c1ccccc1F,i,i,i,19.3,i,i,i,i,
CP(C)(=O)CCP(=O)(c1ccccc1)c1ccccc1,i,i,i,19.4,i,i,i,i,
CC(=O)Nc1cc(-c2ccccc2)cn2c(-c3ccc(F)cc3)cnc12,nt,i,nt,i,i,nt,nt,nt,
SMILES,Arrestin-AP2 inh,CendR NRP1 mod,PfM18AAP inh,sPLA2-III inh,HTR2A ag,Hep lipid drop,sPLA2 confirm,535nm interf,others
O=C(Nc1cc(C(F)(F)F)ccc1N1CCCC1)C1=COCCO1,i,i,nt,i,i,nt,nt,nt,
Cc1nc(SCC(=O)N2CCOCC2)c2c(=O)n(C)c(=O)n(C)c2n1,i,i,i,21.0,i,i,i,i,
CCN1CCN(C(=O)c2ccc3c(Cl)c4c(nc3c2)CCCC4)CC1,i,i,i,i,i,i,nt,nt,
O=C1c2ccccc2C(=O)c2c1cccc2N1CCOCC1,i,i,i,22.5,i,nt,31.9,i,535nm interf DR=i
COc1ccccc1N1CCN(CCN2C(=O)CC3(CCCC3)CC2=O)CC1,i,i,nt,20,i,nt,i,i,
CCN(CC)c1nc(-c2cccc(OC)c2O)nc2ccccc12,i,i,i,i,i,nt,nt,nt,
O=[N+]([O-])c1ccc(N=Nc2ccc(O)cc2O)cc1,i,i,i,i,i,nt,nt,nt,
O=C1c2ccccc2C(=O)c2c(NCCCN(CCO)CCO)cccc21,i,i,i,20,i,i,31,i,535nm interf DR=i
S=c1[nH]c2ccccc2n2c(=S)[nH]nc12,i,i,i,21,i,i,26,i,
COc1ccc(C(=O)/C=C/c2cc(OC)c(O)c(OC)c2)c(F)c1,i,i,i,i,i,i,nt,nt,
CC(C)(Oc1ccc(Cl)cc1)C(=O)NC1CC1,i,i,nt,21,i,nt,i,i,
[C-]#[N+][C@]12C(=O)[C@H](C=C(Cl)[C@@]1(C)C=C)C(C)(C)[C@H]1C(=O)N(C)c3cccc2c31,nt,nt,nt,30.6,nt,nt,21.2,i,
CCC1(c2ccccc2)NC(=O)N(CC(=O)Nc2ccc(N3CCCC3)cc2C)C1=O (configuration not stated),i,i,nt,i,i,nt,nt,nt,
COc1cccc(-c2ncc3ccccc3c2COC(=O)c2ccc(F)cc2)c1,i,i,nt,i,i,nt,nt,nt,
CC12CN(C(=O)c3ccccc3Br)CC(C)(CN(C(=O)c3ccccc3Br)C1)C2=O,i,i,i,i,i,i,nt,nt,
COc1ccc(C(=O)NC(=S)NNC(=O)c2ccco2)cc1,i,i,i,19,i,i,29,i,535nm interf DR=i
O=C(NCc1ccc(Cl)cc1)OCCN1C(=O)CCC12CCC(c1ccccc1)CC2 (configuration not stated),nt,nt,nt,i,nt,nt,nt,nt,
O=C(O)Cc1sc(N/N=C\c2ccncc2)nc1-c1ccccc1,i,i,i,26.1,i,i,i,i,
O=C(C[C@H]1CC[C@@H](NC(=O)Nc2ccc3c(c2)OCO3)[C@@H](CO)O1)NCc1ccccc1,nt,i,nt,i,i,nt,nt,nt,
